# Compound activity: PubChem BioAssay, several laboratories
# AI-2 QS mod – modulates the Vibrio harveyi AI-2 quorum sensing system. actives 0.4% (n = 300,000). activity change, % at 7.5 µM. Vibrio harveyi JMH597 AI-2 luminescence/OD600 ratio, 9 h; hits give low values; strain lacks LuxN and CqsS sensors; 0 = neutral-control median; in the data active = activity change below about -75%, passing the limit was not always enough;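 note: luminescence divided by OD600 gain over 9 h not by final OD600 alone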
# HSF1 inhib – HSF1 inhibition. activity change, negative = inhibition, % at 7.5 µM (by protocol). actives 0.77% (n = 300,000). NIH3T3-HGL HSE-luciferase, MG132-induced, luminescence 8 h; hits give low values;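 active = more than half of replicate wells show activity change below -50%, luminescence cut by over half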;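 note: luciferase reports HSF-1 transcriptional activity via heat shock element; 0% = median of DMSO wells and -100% = zero luminescence signal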
# HSF-1 act – increases HSF-1 driven luciferase reporter signal; actives 1.7% (n = 300,000); NIH3T3-HGL HSF-1 luciferase reporter, MG132, 8 h; 100% = twice DMSO control signal; activation, % at 9 µM;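 active = mean replicate activation of at least 50% with a set share of replicates each reaching 50%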;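 note: 0% = median of the neutral control wells and 100% = twice that signal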
# HCV core dimer – blocks dimerization of HCV core protein; actives 0.33% (n = 300,000); AID 1899; TR-FRET GST/Flag-core106 dimerization, 1536-well; inhibition, % at 5 µM;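 active = inhibition above the mean of all tested compounds plus 3 SD, set per screening campaign, cut at about 45% in these data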
#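 System: GST-tagged and Flag-tagged HCV core protein residues 1-106 / Input: core106 proteins, GST 13.5 nM and Flag 17 nM / Buffer or medium: KF-containing HEPES buffer, pH 7.45, DTT, CHAPS, BSA / Probe or stimulus: Eu-anti-GST and XL665-anti-Flag labelled anti-tag antibodies / Schedule: 4 h, 22.5 °C incubation / Technique: TR-FRET 671 and 617 nm emission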
# ALR inh – human ALR oxidase inhibition via reduced H2O2; purified ALR, DTT oxidation, H2O2 HRP-luminol luminescence; inhibition, % (no concentration beside the values); actives 3.8% (n = 290,000);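 active = mean replicate inhibition above about 79%, with every replicate also reaching it, limit read from the data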
# Target sequence (P55789 whole entry, looked up): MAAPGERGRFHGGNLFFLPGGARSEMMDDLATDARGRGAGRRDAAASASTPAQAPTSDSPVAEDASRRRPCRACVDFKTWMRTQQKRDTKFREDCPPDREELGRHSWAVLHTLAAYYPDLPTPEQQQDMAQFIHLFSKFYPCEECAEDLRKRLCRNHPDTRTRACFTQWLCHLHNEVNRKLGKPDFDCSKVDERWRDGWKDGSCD
# PHOSPHO1 inh – PHOSPHO1 (human) inhibition; recombinant PHOSPHO1, absorbance phosphatase assay; Q8TCT1; actives 1.1% (n = 290,000); inhibition, % at 13.3 µM; AID 1565; in the data active = inhibition above about 60%
# Target sequence (Q8TCT1 whole entry, looked up): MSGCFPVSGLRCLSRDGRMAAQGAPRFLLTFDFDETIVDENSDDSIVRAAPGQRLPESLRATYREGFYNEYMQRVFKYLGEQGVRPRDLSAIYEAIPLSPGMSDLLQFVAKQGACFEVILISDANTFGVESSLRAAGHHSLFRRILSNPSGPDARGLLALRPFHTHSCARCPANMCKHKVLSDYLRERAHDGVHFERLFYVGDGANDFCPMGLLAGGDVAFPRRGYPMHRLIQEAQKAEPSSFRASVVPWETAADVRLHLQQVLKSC
# * = called active by the depositor; x = no result given. Hits are enriched below; roughly 6.8% of the tested compounds scored in any of these assays.
SMILES,AI-2 QS mod,HSF1 inhib,HSF-1 act,HCV core dimer,ALR inh,PHOSPHO1 inh
CCOc1ccc(N2CC(C(=O)Nc3ccccc3OC)CC2=O)cc1 (stereo not drawn),22,1,6,4,-11,4
NC(=O)c1nsc(C(=O)N(c2cccc(F)c2)C(C(=O)NCC2CCCO2)c2ccc3ncccc3c2)c1N (stereo not drawn),11,-4,0,-3,x,49
Cc1cc(=O)cc(C)n1-c1ccccc1Br,11,-13,-3,1,-5,39
Cc1cc(C)c[n+](-c2[nH]c(=O)sc2/C=N/NC([S-])=Nc2ccccc2)c1,2,11,-7,-6,x,-20
C=C(C)C(=O)Nc1nnc(-c2ccccc2C)s1,x,x,x,x,x,3
COc1ccccc1-c1cc(-c2ccc(O)cc2)nc(N)c1C#N,-17,17,6,-4,96*,37
COc1ccc(C(=O)Nc2ccc3ccccc3c2)cc1OC,-1,25,64*,-4,-3,35
COc1ccc(OCCN2C(=O)c3ccccc3C2=O)cc1,33,-55*,-62,-1,1,36
Cc1cc(S(=O)(=O)Nc2ccc(N(C)C)cc2)c(C)s1,-4,-12,2,-4,100*,67*
Cc1ccc(/C=N/NC(=O)c2ccoc2C)o1,9,14,23,0,7,-15
O=C(CSCc1ccccc1)Nc1ccccc1C(=O)Nc1ccc(C(=O)O)cc1,11,-2,-15,0,23,24
CC(C)(C)NC(=O)NC(=O)CN1CCN(c2ccccc2)CC1,-15,1,-3,3,35,-4
O=C(O)CSc1nnc(-c2ccccc2)c(-c2ccccc2)n1,49,-1,-2,-3,-2,28
COc1ccccc1CCC(=O)OCC(=O)Nc1cccc(S(=O)(=O)N2CCOCC2)c1,95,-63*,-73,-1,-6,x
CCCCNc1ncnc2c1nnn2Cc1ccccc1Cl,16,-4,-19,19,-7,x
Oc1sc(C=Nc2ccccc2)c2ccccc12,5,16,23,-31,84*,65*
O=C(NC1CC1)C1CCN(C2CCN(C(=O)c3c(F)cccc3Cl)CC2)CC1,-3,-1,-1,-5,-1,29
Cc1nonc1C(=O)N1CCCC(Nc2ccc(C(C)C)cc2)C1 (stereo not drawn),11,-3,7,-3,-3,51
COc1cccc(/C=N/N2C(=O)NC3(CCCCC3)C2=O)c1O,11,1,-2,-7,84*,7
CN(C)C(=O)c1nc2ccc(Cl)cn2c1CN1CCCC(OCc2ccccc2)C1 (stereo not drawn),13,1,3,0,-21,46
O=C(CSc1nnc(-c2ccccn2)n1Cc1ccco1)c1ccccc1,2,1,19,1,71,59
COc1ccc(-n2c(=S)[nH]c3cc(C(=O)Nc4ccc(F)cc4)ccc3c2=O)c(OC)c1,22,68,87*,-6,-1,27
CCc1noc(C)c1C(=O)OCC(=O)Nc1nc(-c2ccc(F)c(F)c2)cs1,x,x,x,x,-4,x
COc1ccc(Nc2ccc3c(c2)=NC2(CCCCC2)[N+]=3[O-])cc1,35,58,79*,-44,-2,50
Nc1cc(C(F)(F)F)ccc1NCCc1ccccn1,14,6,26,-15,98*,10
SMILES,AI-2 QS mod,HSF1 inhib,HSF-1 act,HCV core dimer,ALR inh,PHOSPHO1 inh
CCCS/C(N)=N/N=C/c1ccccc1O,16,13,56*,-4,-1,3
COc1cc(-c2nnc(CSc3nnc(Nc4ccc(C(C)C)cc4)s3)o2)cc(OC)c1OC,21,28,56*,2,2,2
Oc1ccc(C=Nc2ccccc2-c2nc3ccccc3[nH]2)c(O)c1,5,7,37,-9,82*,7
Cc1cc2c(Nc3ccc(O)cc3)ncnc2s1,-2,11,12,x,94*,4
Cc1ccc(-n2c(-c3ccc(Cl)cc3)n[nH]c2=S)c(C)c1,-7,9,13,5,87*,-80
CC(=O)Oc1ccc(OC(C)=O)c(SCCCCCCl)c1,-2,-96*,-96,x,x,-10
COc1cccc(OC)c1OCc1cc(C2C3CCCC=C3C(C#N)=C(N)C2(C#N)C#N)c(C)cc1C (stereo not drawn),4,-8,2,56*,-4,12
CC(=O)C(Cl)C(=O)Nc1ccccc1 (stereo not drawn),x,x,x,x,x,19
CC(=O)Nc1ccc(NS(=O)(=O)c2ccc3c(c2)oc(=O)n3C)cc1,4,-8,-8,3,-5,24
COc1ccc(C2C(C(=O)c3ccco3)=C(O)C(=O)N2CC2CCCO2)c(OC)c1 (stereo not drawn),30,-10,3,0,x,43
O=C(CCCO)CCCCCCCCC[C@H]1N[C@H](CO)[C@@H](O)[C@@H]1O,14,-8,-5,3,-22,6
CCCCN(C(=O)c1ccc2c(c1)OCCO2)c1c(N)n(CC(C)C)c(=O)[nH]c1=O,11,0,-2,-1,x,x
Cc1ccc2nc(-c3ccc4c(c3)OCCO4)cc(C(=O)O)c2c1,36,15,52*,-1,53,21
CCN(CC)c1ccc(NC(=O)c2ccco2)cc1,17,10,16,-14,3,61*
O=C1C2CC=CCC2C(=O)N1c1ccc(NCCc2ccccc2F)c([N+](=O)[O-])c1 (stereo not drawn),6,37,64*,11,-5,-2
NC(N)=NS(=O)(=O)c1ccc(NC(=S)NC(=O)c2ccc(Br)cc2)cc1,16,86,114*,-1,12,4
CCSc1ncc(Cl)c(C(=O)Nc2ccccc2C)n1,5,10,55*,4,2,20
Cc1ccc(Cn2cccc(-c3nc4ccccc4s3)c2=O)cc1,12,53,106*,0,10,22
O=c1c(OC2OC(CO)C(O)C(O)C2O)c(-c2ccc(O)c(O)c2)oc2cc(O)cc(O)c12 (stereo not drawn),15,-3,-12,-15,99*,8
COc1ccc(OCC(=O)c2c(O)c3ccccc3oc2=O)cc1,18,4,2,-2,13,-35
Nc1nc2ncc(-c3ccsc3)c(N)n2n1,1,-6,-23,0,-16,-16
COc1cc(-c2nnc(-c3cccs3)o2)cc(OC)c1OC,18,4,-5,4,-2,-25
O=S1(=O)CC(O)C(NCCO)C1 (stereo not drawn),24,x,x,0,-2,65*
COc1ccc2cc3c(N)nn(C(=O)c4ccccc4[N+](=O)[O-])c3nc2c1,21,-53*,-63,-6,-14,-2
